Assay outcomes (PubChem BioAssay)
Compounds with a hit are over-represented: about 4.1% of the library has one in this group of screens.
KCC2 mod: modulates chloride dependent transport by human KCC2; KCC2 cells, thallium flux FluoZin-2 fluorescence; hit rate 2.2% among 190,000; Q9H2X9; B-score of Tl+ flux slope (higher = more flux/activation; lower = inhibition) at 10 µM;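 active = thallium flux slope and its plate-corrected score both differing from the plate sample mean at a set confidence after two filtering rounds, in either direction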;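 also: slope of fluorescence scaled to starting intensity during 10 to 20 s after thallium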
KCNK9 block: inhibitors of human KCNK9 two-pore domain potassium channel; Q9NPC2; B-score at 10 µM; HEK293 KCNK9, FluxOR thallium flux fluorescence; hits give low values; hit rate 1.2% among 310,000; AID 488922;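 active = ratio B-score over 3 SD below the library mean, with starting fluorescence within 5 SD of its mean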;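 also: negative B-score means less thallium flux so channel inhibition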
KCNQ1 inh: blocks the human KCNQ1 potassium channel; P51787; CHO-K1 KCNQ1, FluxOR thallium flux fluorescence; hits give high values; B-score at 10 µM; hit rate 1.3% among 310,000; AID 2642;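 active = compounds whose thallium flux B-score, printed positive for inhibition, exceeds three library SD while starting fluorescence stays within three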;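 also: channel opened by potassium depolarization with thallium stimulus after 20 min compound exposure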
KCNK3 inh: human KCNK3 channel inhibition, primary screen | B-score at 10 µM | hit rate 0.84% among 340,000 | CHO-KCNK3 thallium flux, FluxOR fluorescence; hits give low values;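 active = B-score under library mean minus 4 SD, starting fluorescence ratio at most library mean plus 5 SD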;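 also: more negative B-score means stronger inhibition of thallium flux through KCNK3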
Target sequence (O14649 whole entry, looked up): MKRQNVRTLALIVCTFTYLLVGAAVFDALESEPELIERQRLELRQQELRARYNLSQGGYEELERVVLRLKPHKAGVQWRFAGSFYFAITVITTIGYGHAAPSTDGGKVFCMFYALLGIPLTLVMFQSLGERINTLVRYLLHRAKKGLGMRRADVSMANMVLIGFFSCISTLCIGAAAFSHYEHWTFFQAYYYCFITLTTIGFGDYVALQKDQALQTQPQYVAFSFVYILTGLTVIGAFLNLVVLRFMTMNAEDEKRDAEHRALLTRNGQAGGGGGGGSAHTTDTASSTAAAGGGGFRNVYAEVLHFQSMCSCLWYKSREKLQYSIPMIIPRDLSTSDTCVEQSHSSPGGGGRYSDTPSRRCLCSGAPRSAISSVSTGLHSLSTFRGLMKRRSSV
KCNQ1 pot: human KCNQ1 channel potentiation or activation | B-score at 10 µM | CHO-K1 KCNQ1, thallium flux FluxOR fluorescence; hits give high values | hit rate 0.35% among 310,000 | P51787 | AID 2648;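 active = fluorescence ratio B-score, a plate-corrected score, at least three library SD, with initial intensity B-score within 5 SD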
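assay system = KCNQ1-transfected CHO-K1 cells | medium = assay buffer with matched DMSO | probe or stimulus = depolarizing K+/Tl+ stimulus, K2SO4 and Tl2SO4 each 12.5 mM in 5x stock | dosing = single dose | incubation = dye 90 min, compound 20 min, room temperature | detection = kinetic FluxOR fluorescence, 10 s baseline plus 110 s post-stimulus | evaluation = ratio B score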
hERG protect: compounds protecting human hERG from proarrhythmic drug block; Q12809; CHO-hERG, FluxOR thallium flux, dofetilide IC70 present; activation (rescue from dofetilide block), less the hit threshold, % at 10 µM; hit rate 0.51% among 310,000; AID 1511;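 active = activation above the mean of controls blocked by dofetilide plus 5 SD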;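 also: thallium influx through hERG after potassium depolarization seen as dye fluorescence rise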
KCC2 sec1: KCC2 (human) modulation, secondary assay | AID 1713 | shares compounds with KCC2 mod | HEK293-KCC2, thallium flux, FluoZin2 fluorescence; hits give high values | normalised thallium flux (F/F0 slope) at 10 µM | hit rate 15% among 3,700;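 active = thallium flux slope above the same plate's solvent-only control mean plus 3 SD; inconclusive = the two replicate wells disagree; inactive = no significant difference from solvent-only control wells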
KCC2 bumet counter: bumetanide-insensitive thallium flux in KCC2 cells with ouabain, counter-screen; shares compounds with KCC2 mod; HEK293-KCC2 + bumetanide/ouabain, thallium flux FluoZin2; hits give high values; normalized thallium flux at 10 µM; hit rate 49% among 3,700;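 active = thallium entry rate above the same plate's blocked-transporter control wells by more than 3 SD; inconclusive = the two repeat wells disagree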;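 also: raw slope of fluorescence over initial fluorescence between 10 and 20 s after thallium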
KCC2 sec2: KCC2 (human) modulation, second secondary assay. shares compounds with KCC2 mod. HEK293-KCC2, thallium flux FluoZin2 fluorescence; actives lie on both sides; F/F0 rise rate, 10–20 s post-thallium. normalized thallium flux at 10 µM. hit rate 23% among 3,700. AID 1715;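 active = thallium flux slope more than 3 SD above or below the plate's solvent-only control mean, mostly below; inconclusive = the two repeat wells disagreed; inactive = no significant shift from solvent-only controls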;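 also: raw slope with 0.1% DMSO as baseline and bumetanide as block control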
HEK counter1: acts in parental HEK cells, KCC2 counter-screen; AID 1716; shares compounds with KCC2 mod; thallium flux rate (normalised fluorescence) at 10 µM; hit rate 46% among 3,700; HEK293 parental cells, thallium flux FluoZin2, ouabain; baseline-ratio fluorescence slope, 10–20 s after thallium;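 active = thallium flux rate significantly above the same plate's solvent-only control wells, beyond their mean plus 3 SD; inconclusive = the two replicate wells gave conflicting results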
KCC2 retest ouab: confirmation of human KCC2 modulators with ouabain; shares compounds with KCC2 mod; HEK293-KCC2, thallium flux FluoZin2 fluorescence; bidirectional: low = inhibitor, high = activator; raw Tl+ flux slope (below DMSO = inhibition, above = activation) at 10 µM; hit rate 48% among 3,700;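 active = thallium flux slope beyond 3 SD from same-plate DMSO control mean in most replicates, usually higher, sometimes lower; inconclusive = repeat tests gave conflicting results; inactive = no significant difference from controls in most replicates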;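 also: slope of initial-normalized fluorescence between seconds 10 and 20 after thallium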
HEK counter2: acts in parental HEK cells, second KCC2 counter-screen | hit rate 33% among 3,700 | shares compounds with KCC2 mod | thallium flux slope at 10 µM | HEK293 parental, thallium flux FluoZin-2 fluorescence slope;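 active = thallium flux slope above the same plate's solvent-control mean plus 3 SD in both duplicate wells; inconclusive = duplicate wells that disagreed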;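 also: run without ouabain in cells lacking the KCC2 cotransporter; slope of fluorescence scaled to its starting value between 10 and 20 s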
* = called active by the depositor; i = inactive; ? = inconclusive; · = not tested or not shown.

SMILES | KCC2 mod | KCNK9 block | KCNQ1 inh | KCNK3 inh | KCNQ1 pot | hERG protect | KCC2 sec1 | KCC2 bumet counter | KCC2 sec2 | HEK counter1 | KCC2 retest ouab | HEK counter2
COc1ccc(-c2ccc(SCC(=O)NC3CCCCC3)nn2)cc1 | · | i | i | i | i | -3.4 | · | · | · | · | · | ·
O=C(CCc1nnc(-c2ccc3c(c2)OCO3)o1)N1CCC(c2ccc(F)cc2)C1 (configuration not stated) | -4.83* | i | i | i | i | -16.8 | 0.00708 | 0.00411 | 0.0225* | 0.00619* | 0.0135* | ?
COc1ccc(-c2nnc(SCC(=O)N3CCc4ccccc4C3)o2)cc1 | -3.51* | i | i | i | i | -14.0 | ? | 0.0051 | 0.0329 | ? | 0.0161* | 0.0106
Cc1cc(NC(=O)C(C)SCC(=O)OCc2c(Cl)cccc2Cl)no1 (configuration not stated) | · | i | i | i | i | -14.5 | · | · | · | · | · | ·
Cc1ccc(S(C)(=O)=O)cc1C(=O)OCC(=O)N1CCCC1=O | · | · | · | i | · | · | · | · | · | · | · | ·
COc1cc(/C=N/NC(=O)c2c(C)nnn2-c2nonc2N)ccc1O | 4.72* | i | i | i | i | -4.9 | 0.00964 | 0.00482 | 0.0309 | 0.00868 | 0.0194 | 0.0115
Cc1ccc(N=C(NO)c2nonc2N)c(C)c1 | · | i | i | i | i | -3.2 | · | · | · | · | · | ·
CC(=O)Nc1cc2c(cc1Cl)-c1ccccc1C2O (configuration not stated) | · | · | · | i | · | · | · | · | · | · | · | ·
O=C(CNC(=O)c1ccccc1F)NCc1ccccn1 | · | · | · | i | · | · | · | · | · | · | · | ·
COc1cc(C)c(C)cc1S(=O)(=O)N1CCN(Cc2ccccc2)CC1 | · | i | i | i | i | -7.0 | 0.00537 | 0.00498 | 0.0253* | 0.00671 | ? | 0.0106
Cc1cc(/C=C(\C#N)c2nc3ccccc3[nH]2)c(C)n1C | -0.188 | i | i | i | i | -5.6 | · | · | · | · | · | ·
Cc1cccnc1Nc1nc(-c2ccc(O)cc2)cs1 | · | i | i | i | i | -4.7 | 0.00951 | 0.00561 | 0.0305 | 0.00741 | 0.018 | ?
COC(=O)c1c(NC(=S)Nc2cc(OC)c(Cl)cc2OC)sc2c1CCCCC2 | 6.86* | i | i | i | i | -6.5 | 0.0152* | 0.0253* | 0.0339 | 0.0111* | 0.0238 | ?
COc1ccc(CN(C)C(=O)COC(=O)c2ccc(-c3ccccc3)cc2)c(OC)c1OC | · | · | · | -9.26* | · | · | · | · | · | · | · | ·
Clc1ccccc1OCCn1cnc2ccccc21 | -1.08 | i | i | i | i | -9.4 | · | · | · | · | · | ·
COc1ccc(-c2[nH]ncc2CN2CCN(Cc3cccs3)CC2)c(F)c1 | -0.4 | i | i | i | i | -9.4 | · | · | · | · | · | ·
